# Activity calls are given as the source filed them. The calls are words filed in the database; no cut-off is given here.
# How the values were obtained:
# HepG2 [1] = test: Suppression of rotenone-induced ATP depletion in human HepG2 cells assessed as rescue of ATP level at 5 uM incubated for 2 hrs in presence of complex III inhibitor myxothiazol by Celltiter-Glo assay; type: functional, cell-based
# Summary of the method: (§1)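 HepG2 cells seeded 10×10^3 per well in 1 g/L glucose, 2% FBS medium the day before. Switched to glucose- and FBS-free medium containing 10 µM rotenone, with compound added at the same time, 2 h at 37 °C. ATP read by CellTiter-Glo luminescence, normalized to DMSO cells without rotenone. Mean ± SEM of ≥3 independent runs. Complex III inhibitors, where used, at 50 nM.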
# HepG2 [2] = test: Suppression of rotenone-induced ATP depletion in human HepG2 cells assessed as increase in rescue of ATP level at 0.1 to 1 uM incubated for 2 hrs by Celltiter-Glo assay; type: functional, cell-based; conditions: dose microM 0.1-1, time 2.0 hrs; summary of the method: as §1
# [3] = Cytotoxicity against human HepG2 cells assessed as cell viability at 25 uM incubated for 24 hrs by Celltiter-blue assay relative to control; type: cell-based; conditions: read-out: Activity
# Summary of the method: (§2)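 HepG2 or SH-SY5Y seeded 10×10^3 per well the day before in 1 g/L glucose medium with 2% FBS. Medium replaced with fresh 2% FBS, 1 g/L glucose medium containing compound (25 µM) for 24 h at 37 °C. CellTiter-Blue added for 4 h, fluorescence read at 560/590 nm. Viability given as % of vehicle/untreated cells. Mean ± SEM of ≥3 independent runs.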
# [4] = target: NAD(P)H dehydrogenase [quinone] 1 (Homo sapiens) (UniProt P15559); test: Substrate activity at NQO1 in human HepG2 cells assessed as reduction in cell viability in presence of NQO1 inhibitor dicoumarol by WST-1 assay; type: cell-based
# [5] = Suppression of rotenone-induced ATP depletion in human HepG2 cells incubated for 2 hrs by Celltiter-Glo assay; type: functional, cell-based; conditions: HepG2, 2 h; summary of the method: as §1
# HepG2 [6] = test: Suppression of rotenone-induced ATP depletion in human HepG2 cells assessed as rescue of ATP level at 5 uM incubated for 2 hrs in presence of complex III inhibitor antimycin by Celltiter-Glo assay; type: functional, cell-based; summary of the method: as §1
# HepG2 [7] = test: Suppression of rotenone-induced ATP depletion in human HepG2 cells assessed as rescue of ATP level at 5 uM incubated for 2 hrs in presence of NQO1 irreversible inhibitor ES936 by Celltiter-Glo assay; type: functional, cell-based
# HepG2 [8] = test: Suppression of rotenone-induced ATP depletion in human HepG2 cells assessed as increase in rescue of ATP level at 1 uM incubated for 2 hrs by Celltiter-Glo assay; type: functional, cell-based; summary of the method: as §1
# SH-SY5Y [9] = test: Cytotoxicity against human SH-SY5Y cells assessed as reduction in cell viability by WST-1 assay; type: cell-based
# [10] = Suppression of rotenone-induced ATP depletion in human HepG2 cells assessed as rescue of ATP level incubated for 2 hrs by Celltiter-Glo assay relative to control; type: functional; parameters: concentration or dose not given beside the values; summary of the method: as §1
# [11] = target: NAD(P)H dehydrogenase [quinone] 1 (Homo sapiens) (UniProt P15559); test: Substrate activity at NQO1 in human HepG2 cells assessed as reduction in cell viability by WST-1 assay; type: cell-based
# HepG2 [12] = test: Suppression of rotenone-induced ATP depletion in human HepG2 cells assessed as rescue of ATP level at 5 uM incubated for 2 hrs in presence of NQO1 inhibitor dicoumarol by Celltiter-Glo assay; type: functional, cell-based
# [13] = Cytotoxicity against […] assessed as reduction in cell viability by WST-1 assay; type: cell-based; conditions: r28
# SH-SY5Y [14] = test: Cytotoxicity against human SH-SY5Y cells assessed as reduction in cell viability at 25 uM incubated for 24 hrs by Celltiter-blue assay; type: cell-based; summary of the method: as §2
# SH-SY5Y [15] = test: Cytotoxicity against human SH-SY5Y cells assessed as reduction in cell viability incubated for 24 hrs by Celltiter-blue assay; type: cell-based
# HepG2 [16] = test: Cytotoxicity against human HepG2 cells assessed as reduction in cell viability incubated for 24 hrs by Celltiter-blue assay; type: cell-based; conditions: HepG2, 24 h
# HepG2 [17] = test: Cytotoxicity against human HepG2 cells assessed as cell reduction in cell viability at 25 uM incubated for 24 hrs by Celltiter-blue assay; type: cell-based; conditions: hepg2, 24 h; summary of the method: as §2
# [18] = (§3) Suppression of rotenone-induced ATP depletion in human HepG2 cells assessed as rescue of ATP level at 5 uM incubated for 2 hrs by Celltiter-Glo assay relative to control; type: functional; summary of the method: as §1
# [19] = target: NAD(P)H dehydrogenase [quinone] 1 (Homo sapiens) (UniProt P15559); test: Substrate activity at recombinant NQO1 (unknown origin) assessed as reduction in NADH level at 20 uM measured for 6 mins by microplate reader analysis
# HepG2 [20] = test: as §3; type: functional; summary of the method: as §1
# [21] = Cytotoxicity against C57BL/6J mouse RGC cells at 20 uM incubated for 24 hrs by Hoechst 33342 staining based counting method; type: cell-based
# Summary of the method: (§4)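 Retinal explants from 6–8 month old female wild-type C57BL/6J mice, enucleated eyes placed in ice-cold HBSS. Explants incubated 24 h ex vivo in pre-warmed Neurobasal A with compounds in 0.1% DMSO, alone for toxicity or with 100 µM rotenone for activity. Hoechst 33342-stained nuclei (and anti-RBPMS-positive RGCs) counted in the central retina ganglion cell layer. Mean ± SEM, 1-way ANOVA with Tukey.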
# [22] = Cytoprotection against rotenone-induced C57BL/6J mouse retinal ganglion cells loss assessed as cell survival at 10 uM incubated for 24 hrs by Hoechst 33342 staining based counting method (reference value: 41%); type: functional; conditions: RGC, read-out: Activity; summary of the method: as §4
# NAD(P)H dehydrogenase [quinone] 1 (Homo sapiens), sequence (P15559 whole entry): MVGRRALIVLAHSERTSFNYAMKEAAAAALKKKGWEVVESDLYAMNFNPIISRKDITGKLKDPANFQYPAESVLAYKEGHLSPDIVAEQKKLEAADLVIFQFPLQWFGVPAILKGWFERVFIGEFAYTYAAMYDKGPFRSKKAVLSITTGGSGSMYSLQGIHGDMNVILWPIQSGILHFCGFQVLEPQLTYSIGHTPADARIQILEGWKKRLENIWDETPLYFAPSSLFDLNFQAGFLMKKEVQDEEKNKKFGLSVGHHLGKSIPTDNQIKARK
smiles,measurement,setting,value
CC1=C(Nc2ccc(F)c(C(F)(F)F)c2)C(=O)c2ccccc2C1=O,Activity,HepG2 [1],inactive
same,Activity,HepG2 [2],Active
same,"viability at 24 h, 25 µM",[3],101%
same,Activity,[4],inactive
same,EC50,[5],0.91 µM
same,Activity,HepG2 [6],inactive
same,Activity,HepG2 [7],inactive
same,Activity,HepG2 [8],Active
same,Activity,SH-SY5Y [9],Non-Toxic
same,Activity,[10],52.6%
same,Activity,[11],Active
same,Activity,HepG2 [12],inactive
same,Activity,[13],Non-Toxic
same,Activity,SH-SY5Y [14],Non-Toxic
same,IC50,SH-SY5Y [15],> 100 µM
same,IC50,HepG2 [16],> 100 µM
O=C1C(Nc2cccc(C(F)(F)F)c2)=C(SC(F)(F)F)C(=O)c2ccccc21,Activity,HepG2 [17],Toxic
same,Activity,HepG2 [8],Active
same,Activity,SH-SY5Y [14],Toxic
CCCCC1=C(C)C(=O)c2ccccc2C1=O,Activity,SH-SY5Y [14],Toxic
O=C1C(Cl)=C(Nc2cccc(O)c2)C(=O)c2ccccc21,Activity,[4],inactive
same,Activity,SH-SY5Y [9],Non-Toxic
same,Activity,[11],Active
same,Activity,[13],Non-Toxic
COC1=C(Nc2ccccc2)C(=O)c2ccccc2C1=O,Activity,HepG2 [8],inactive
same,Activity,SH-SY5Y [14],Non-Toxic
CC1=C(SC(C)(C)C)C(=O)c2ccccc2C1=O,Activity,[18],70%
same,Activity,SH-SY5Y [14],Toxic
CC(C)OC1=C(Nc2ccccc2)C(=O)c2ccccc2C1=O,Activity,HepG2 [8],inactive
CN(C)C1=C(Nc2ccccc2)C(=O)c2ccccc2C1=O,Activity,HepG2 [8],Active
CNC1=C(Nc2ccc(F)c(C(F)(F)F)c2)C(=O)c2ccccc2C1=O,"viability at 24 h, 25 µM",[3],95.8%
same,Activity,[19],inactive
same,Activity,[10],14.7%
same,Activity,SH-SY5Y [14],Non-Toxic
CSC1=C(Nc2cc(C(F)(F)F)ccc2F)C(=O)c2ccccc2C1=O,Activity,HepG2 [8],Active
same,Activity,SH-SY5Y [14],Non-Toxic
O=C1C(Br)=C(NCCc2ccccn2)C(=O)c2ccccc21,Activity,SH-SY5Y [14],Toxic
O=C1C(Nc2ccc(F)c(C(F)(F)F)c2)=C(SC(F)(F)F)C(=O)c2ccccc21,Activity,HepG2 [17],Toxic
same,"viability at 24 h, 25 µM",[3],65.8%
same,Activity,[4],inactive
same,Activity,[19],Active
same,Activity,HepG2 [8],Active
same,Activity,SH-SY5Y [9],Non-Toxic
same,Activity,[10],58.6%
same,Activity,[11],Active
same,Activity,[13],Non-Toxic
same,Activity,SH-SY5Y [14],Toxic
NC1=C(Cl)C(=O)c2ccccc2C1=O,Activity,HepG2 [20],inactive
CSC1=C(Nc2cccc(C(F)(F)F)c2)C(=O)c2ccccc2C1=O,Activity,SH-SY5Y [14],Non-Toxic
COC1=C(Nc2cc(C(F)(F)F)ccc2F)C(=O)c2ccccc2C1=O,Activity,[4],inactive
same,Activity,HepG2 [8],Active
same,Activity,SH-SY5Y [9],Non-Toxic
same,Activity,[11],Active
same,Activity,[13],Non-Toxic
same,Activity,SH-SY5Y [14],Non-Toxic
O=C(OC1=C(c2ccccc2)C(=O)c2ccccc2C1=O)c1cccc([N+](=O)[O-])c1,Activity,SH-SY5Y [14],Toxic
O=C1C(Cl)=C(Nc2ccccc2)C(=O)c2ccccc21,Activity,HepG2 [8],Active
CC1=C(CCCC(=O)NCCc2ccc(O)cc2)C(=O)c2ccccc2C1=O,Activity,HepG2 [2],Active
same,EC50,[5],0.8 µM
same,Activity,[19],inactive
same,IC50,SH-SY5Y [15],76 µM
same,IC50,HepG2 [16],> 100 µM
CCOC1=C(Nc2ccccc2)C(=O)c2ccccc2C1=O,Activity,HepG2 [8],inactive
same,Activity,SH-SY5Y [14],Non-Toxic
O=C1C=C(NCc2ccccc2)C(=O)c2ccccc21,Activity,HepG2 [8],Active
same,Activity,SH-SY5Y [14],Toxic
O=C1C(Cl)=C(NCc2ccccc2)C(=O)c2ccccc21,Activity,[18],70%
same,Activity,HepG2 [8],Active
same,Activity,SH-SY5Y [14],Toxic
O=C1C(Nc2ccccc2)=C(Oc2ccccc2)C(=O)c2ccccc21,Activity,HepG2 [8],inactive
O=C1C=C(Nc2ccc(F)c(C(F)(F)F)c2)C(=O)c2ccccc21,"viability at 24 h, 25 µM",[3],35.6%
same,Activity,[10],54.5%
same,Activity,SH-SY5Y [14],Non-Toxic
O=C1C=C(NCCc2ccccc2)C(=O)c2ccccc21,Activity,SH-SY5Y [14],Toxic
CC1=C(Sc2ccccc2)C(=O)c2ccccc2C1=O,Activity,[18],70%
same,Activity,SH-SY5Y [14],Toxic
COC1=C(Nc2cccc(C(F)(F)F)c2)C(=O)c2ccccc2C1=O,Activity,[18],70%
same,Activity,[4],inactive
same,Activity,HepG2 [8],Active
same,Activity,SH-SY5Y [9],Non-Toxic
same,Activity,[11],Active
same,Activity,[13],Non-Toxic
same,Activity,SH-SY5Y [14],Non-Toxic
CCNC1=C(Nc2ccccc2)C(=O)c2ccccc2C1=O,Activity,HepG2 [8],Active
same,Activity,SH-SY5Y [14],Non-Toxic
O=C1C(Cl)=C(NCCc2cccc(C(F)(F)F)c2)C(=O)c2ccccc21,Activity,HepG2 [8],Active
COC(=O)c1ccc(NC2=C(Cl)C(=O)c3ccccc3C2=O)cc1,Activity,[18],70%
same,Activity,HepG2 [17],Toxic
same,Activity,SH-SY5Y [14],Toxic
CC(C)SC1=C(Nc2cccc(C(F)(F)F)c2)C(=O)c2ccccc2C1=O,Activity,HepG2 [17],Toxic
same,Activity,HepG2 [8],Active
same,Activity,SH-SY5Y [14],Toxic
CCCCNC1=C(Cl)C(=O)c2ccccc2C1=O,Activity,[18],70%
same,Activity,SH-SY5Y [14],Toxic
O=C1C=C(NCCCCO)C(=O)c2ccccc21,Activity,SH-SY5Y [14],Toxic
O=C1C(Cl)=C(Nc2ccc(Nc3ccccc3)cc2)C(=O)c2ccccc21,Activity,HepG2 [17],Toxic
same,Activity,SH-SY5Y [14],Toxic
COC1=C(OC)C(=O)C(CCCCCCCCCCO)=C(C)C1=O [IDEBENONE],Activity,HepG2 [1],inactive
same,Activity,HepG2 [2],Active
same,Activity,[18],70%
same,"viability at 24 h, 25 µM",[3],92.8%
same,EC50,[5],0.94 µM
same,Activity,HepG2 [6],inactive
same,Activity,[10],44.3%
same,Activity,[21],Toxic
same,viability at 10 µM,[22],73%
same,Activity,SH-SY5Y [14],Toxic
same,IC50,SH-SY5Y [15],15.9 µM
same,IC50,HepG2 [16],64.5 µM
CC1=C(CCCCCCCCCCO)C(=O)c2ccccc2C1=O,Activity,HepG2 [8],inactive
CCSC1=C(Nc2cccc(C(F)(F)F)c2)C(=O)c2ccccc2C1=O,Activity,HepG2 [17],Toxic
same,Activity,[4],inactive
same,Activity,HepG2 [8],Active
same,Activity,SH-SY5Y [9],Non-Toxic
same,Activity,[11],Active
same,Activity,[13],Non-Toxic
same,Activity,SH-SY5Y [14],Toxic
O=C1C(Cl)=C(NCCc2ccccc2)C(=O)c2ccccc21,Activity,HepG2 [8],Active
O=C1C(Cl)=C(Nc2ccc(F)c(C(F)(F)F)c2)C(=O)c2ccccc21,"viability at 24 h, 25 µM",[3],65.8%
same,Activity,[10],40.3%
O=C1C(Cl)=C(NCCC(F)(F)F)C(=O)c2ccccc21,Activity,HepG2 [20],inactive
COC1=C(Nc2ccc(F)c(C(F)(F)F)c2)C(=O)c2ccccc2C1=O,Activity,HepG2 [1],inactive
same,Activity,HepG2 [2],Active
same,"viability at 24 h, 25 µM",[3],96.5%
same,Activity,[4],inactive
same,EC50,[5],0.46 µM
same,Activity,HepG2 [6],inactive
same,Activity,[19],Active
same,Activity,HepG2 [7],inactive
same,Activity,HepG2 [8],Active
same,Activity,SH-SY5Y [9],Non-Toxic
same,Activity,[10],58.6%
same,Activity,[11],Active
same,Activity,HepG2 [12],inactive
same,Activity,[13],Non-Toxic
same,Activity,SH-SY5Y [14],Non-Toxic
same,IC50,SH-SY5Y [15],> 100 µM
same,IC50,HepG2 [16],> 100 µM
O=C1C(Cl)=C(NCc2cccc(C(F)(F)F)c2)C(=O)c2ccccc21,Activity,HepG2 [8],Active
O=C1C(Cl)=C(Nc2cccc(C(F)(F)F)c2)C(=O)c2ccccc21,Activity,HepG2 [17],Toxic
same,Activity,HepG2 [8],Active
same,Activity,SH-SY5Y [14],Toxic
CNC1=C(Nc2ccccc2)C(=O)c2ccccc2C1=O,Activity,[19],inactive
same,Activity,SH-SY5Y [14],Non-Toxic
